Results as given in ChEMBL document CHEMBL1126973, “Synthesis and tubulin binding of novel C-10 analogues of colchicine” (J Med Chem, 1993).

Key:
Assay type in all cases: functional
Mus musculus [1] = species on record: Mus musculus; experiment: Percent inhibition of [3H]colchicine binding to tubulin with molar ratio of 1:10 (inhibitor: [3H]colchicine)
Mus musculus [2] = species on record: Mus musculus; experiment: Concentration required to effect a 50% reduction in microtubule polymerization; details: read-out: I50
In short: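 GTP was added to 1 mM final and the sample warmed to 37 °C. Turbidity was followed at 400 nm, and percent inhibition was taken from plateau absorbance versus a no-ligand control. I50 was interpolated from the inhibition–concentration plot.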

Mus musculus [3] = species on record: Mus musculus; experiment: Percent inhibition of [3H]-colchicine binding to tubulin with molar ratio of 1:1 (inhibitor: [3H]-colchicine)
In short: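 5 µM ligand, 5 µM tubulin and 5 µM [3H]colchicine in PMEG buffer (PME plus 0.1 mM GTP) were incubated 1.5 h at 37 °C, then quenched on ice. Bound label was separated by centrifuged G-50 gel filtration and counted by scintillation. Percent inhibition is relative to a no-ligand control, run in quadruplicate and averaged.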

SMILES | IC50 (Mus musculus [2]) [µM] | Inhibition (Mus musculus [1]) [%] | Inhibition (Mus musculus [3]) [%]
COc1cc2c(c(OC)c1OC)-c1ccc(-c3ccccc3)c(=O)cc1[C@@H](NC(C)=O)CC2 | 57 | 25.6 | 10.6
COc1cc2c(c(OC)c1OC)-c1cccc(=O)cc1[C@@H](NC(C)=O)CC2 [CHOLCHICIDE] | 7.9 | 53.7 | 13.2
COc1cc2c(c(OC)c1OC)-c1ccc(I)c(=O)cc1[C@@H](NC(C)=O)CC2 | 3.8 | 98.3 | 74
COc1cc2c(c(OC)c1OC)-c1ccc(CC(C)C)c(=O)cc1[C@@H](NC(C)=O)CC2 | 8.5 | 36.7 | 13.4
COc1cc2c(c(OC)c1OC)-c1ccc(C)c(=O)cc1[C@@H](NC(C)=O)CC2 | 4.1 | 96.7 | 56.6
COc1cc2c(c(OC)c1OC)-c1ccc(Br)c(=O)cc1[C@@H](NC(C)=O)CC2 | 3.3 | 97.4 | 59.4
CCC(C)c1ccc2c(cc1=O)[C@@H](NC(C)=O)CCc1cc(OC)c(OC)c(OC)c1-2 (some centres not stated) | 10 | 57.1 | 19.6
COc1cc2c(c(OC)c1OC)-c1ccc(F)c(=O)cc1[C@@H](NC(C)=O)CC2 | 8.2 | 50.2 | 11
COc1cc2c(c(OC)c1OC)-c1ccc(OC)c(=O)cc1[C@@H](NC(C)=O)CC2 [COLCHICINE] | 5.1 | 89.7 | 37.2

Continued, in another order:

IC50 (Mus musculus [2]) [µM] | SMILES | Inhibition (Mus musculus [1]) [%] | Inhibition (Mus musculus [3]) [%]
4.2 | COc1cc2c(c(OC)c1OC)-c1ccc(C(C)(C)C)c(=O)cc1[C@@H](NC(C)=O)CC2 | 69.4 | 21.9
11 | CCCOc1ccc2c(cc1=O)[C@@H](NC(C)=O)CCc1cc(OC)c(OC)c(OC)c1-2 | 54.8 | 16.6
4.2 | COc1cc2c(c(OC)c1OC)-c1ccc(C(C)C)c(=O)cc1[C@@H](NC(C)=O)CC2 | 90 | 44.9
6.1 | CCOc1ccc2c(cc1=O)[C@@H](NC(C)=O)CCc1cc(OC)c(OC)c(OC)c1-2 | 75 | 24.6
26 | CCCCc1ccc2c(cc1=O)[C@@H](NC(C)=O)CCc1cc(OC)c(OC)c(OC)c1-2 | 24.7 | 13.9
23 | COc1cc2c(c(OC)c1OC)-c1ccc(OC(C)C)c(=O)cc1[C@@H](NC(C)=O)CC2 | 50.5 | 10.1
3.5 | CCCc1ccc2c(cc1=O)[C@@H](NC(C)=O)CCc1cc(OC)c(OC)c(OC)c1-2 | 89.2 | 41.7
4.2 | COc1cc2c(c(OC)c1OC)-c1ccc(N=[N+]=[N-])c(=O)cc1[C@@H](NC(C)=O)CC2 | 95.8 | 51.1
4.2 | CCc1ccc2c(cc1=O)[C@@H](NC(C)=O)CCc1cc(OC)c(OC)c(OC)c1-2 | 96.5 | 54.9
3.7 | COc1cc2c(c(OC)c1OC)-c1ccc(Cl)c(=O)cc1[C@@H](NC(C)=O)CC2 | 96.2 | 57.2
